In publication PMC3985442 (The Journal of Organic Chemistry, 2014):
Where two headings read alike, the source gives them in different places.

Assays:
[1] = molecular target: T1, His-Ste14p (yeast Icmt) (Saccharomyces cerevisiae, UniProt P32584); conditions: cited from earlier work
T1 sequence (P32584 1-239): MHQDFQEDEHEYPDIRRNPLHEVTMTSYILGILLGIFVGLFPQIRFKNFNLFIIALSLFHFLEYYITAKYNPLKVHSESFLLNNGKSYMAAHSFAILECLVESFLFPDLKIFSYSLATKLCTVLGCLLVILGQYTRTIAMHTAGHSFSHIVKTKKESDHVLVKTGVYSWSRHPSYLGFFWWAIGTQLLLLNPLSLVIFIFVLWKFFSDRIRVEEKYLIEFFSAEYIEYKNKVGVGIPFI

[2] = molecular target: T1, His-Ste14p (yeast Icmt); format: biochemical; conditions: pH 7.5, 30 °C; for Vmax: pmol of methyl groups transferred to substrate; for Vmax / Km: crude membrane preparations, 20 μM [14C]SAM, 100 mM Tris-HCl, 30 min, liquid scintillation counting; for Km: read-out: Km(app), apparent values (single SAM concentration, membrane suspension); for Vmax/Km: catalytic efficiency, from Vmax and apparent Km, crude membranes
In short: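 Membranes from yeast strain CH2704 overexpressing His-Ste14p: 100 000g pellet resuspended in 10 mM Tris-HCl pH 7.5, stored at −80 °C. Reaction: membranes plus substrate, 20 μM [14C]SAM (50–60 mCi/mmol), 100 mM Tris-HCl pH 7.5, 30 °C for 30 min. Stopped with 1 M NaOH/1% SDS; base-labile [14C]methyl diffused onto filter over scintillant, rt for 2.5 h, then counted. Km apparent: single SAM level, peptide partitions into membranes.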

[3] = test system: His-Ste14p (crude membranes); format: binding, Saccharomyces cerevisiae; conditions: 16 in competition with 17, 5 to 200 μM
In short: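 Crude membranes (100 μg) from a Δste14 yeast strain overexpressing His-Ste14p, in 10 mM Tris-HCl pH 7.5, preincubated with increasing competitor peptide; diazirine photoprobe then added, 4 °C for 5 min. Irradiated at 365 nm, 30 min on ice. Solubilized in RIPA/10% SDS; neutravidin-agarose pulldown 2 h at 4 °C, three washes, eluted in SDS sample buffer at 65 °C for 30 min. 12% SDS-PAGE, α-Ste14p immunoblot (1:500).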

Molecule	Vmax/Km ([1]; catalytic efficiency, previously reported) [pmol min^–1 mg^–1 μM^–1]	Vmax ([1]; pmol of methyl groups transferred to substrate, previously reported) [pmol min^–1 mg^–1]	Km ([1]; read-out: Km(app), apparent values, previously reported) [µM]	Vmax [2] [pmol min^–1 mg^–1]	Km [2] [µM]	site of photolabeling, inferred from competition [3]	Vmax/Km [2] [pmol min^–1 mg^–1 μM^–1]	Vmax ([2]; listed as diazirine-containing peptide) [pmol min^–1 mg^–1]
CC(=O)N[C@@H](CSC/C=C(\C)CC/C=C(\C)CCC=C(C)C)C(=O)O [AFC, N-acetyl-S-farnesyl-L-cysteine]	54	870 ± 15	15.9 ± 0.9					
Biotin-Peg4-K(5-Fam)YIIKGVFWDPAC(C5-m-BP)-OH [compound 19]				217 ± 3	27.8 ± 1			
Biotin-Peg4-K(5-Fam)YIIKGVFWDPAC(C10-Diazirine)-OH [compound 16]				947 ± 4	6.6 ± 0.2	labeling the substrate binding site of His-Ste14p	143	947
Biotin-Peg4-YIIKGVFWDPAC(Fr)-OH [compound 17]				1919 ± 30			157	
